# Screening results as filed in PubChem.
# HIF act: HIF pathway transcriptional activation; U2OS HRE-luciferase reporter, luminescence; normalized: DMSO 0%, desferrioxamine 100%; 0.32% of 300,000 active; activation, % at 7.5 µM (by protocol);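 active means mean activation of at least 10% of the iron chelator positive control signal, with at least half of replicates also reaching 10%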
# JMJD2C inh: human JMJD2C demethylase inhibition; Q9H3R0; GST-JMJD2C(1-420) H3K9me3 demethylation, DELFIA europium; inhibition, % at 2.35 µM; 0.069% of 330,000 active;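 active means more than half of a compound's replicate wells show inhibition beyond 50%, single wells judged on their own value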;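 further: signal counts dimethyl H3K9 product captured on neutravidin plate; 0% = median of DMSO wells and 100% = 0.3 times that DMSO median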
# Target sequence (Q9H3R0 1-420 limits assumed): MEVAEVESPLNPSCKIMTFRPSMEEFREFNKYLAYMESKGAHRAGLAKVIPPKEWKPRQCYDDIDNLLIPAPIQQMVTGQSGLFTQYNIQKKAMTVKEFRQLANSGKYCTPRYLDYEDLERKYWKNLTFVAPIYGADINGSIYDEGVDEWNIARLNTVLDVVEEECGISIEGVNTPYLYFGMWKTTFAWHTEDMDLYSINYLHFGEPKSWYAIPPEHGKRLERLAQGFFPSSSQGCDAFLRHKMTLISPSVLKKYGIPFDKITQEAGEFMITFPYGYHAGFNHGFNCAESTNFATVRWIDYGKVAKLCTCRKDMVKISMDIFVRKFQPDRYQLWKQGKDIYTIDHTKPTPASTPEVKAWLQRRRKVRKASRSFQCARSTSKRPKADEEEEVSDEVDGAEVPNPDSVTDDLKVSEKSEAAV
# T cell modulator: T cell immune modulation candidate; 2C CD8+ T cell-vesicle binding, flow cytometry; hits give low values; response (vesicle binding), % at 7 µM; 0.068% of 330,000 active; AID 2052;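 active means response, share of CD8 T cells binding vesicles, and their 90th percentile fluorescence all below set limits, cut at about 80% in these data, passing the limit was not always enough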;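 further: values below 100% mean blocked vesicle binding to the CD8+ T cells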
#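 Read-out – percent CD8+ FL2 mean versus row control · System – murine 2C transgenic CD8+ T lymphocytes · Times – 1.5 h cell–vesicle binding at 37 °C, then 20 min icy labelling · Control set – naked vesicles low, QL9 vesicles with vehicle high · Detection – cytometric PE anti-B7-1 and Alexa647 anti-CD8 signals after 1% paraformaldehyde fixation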
# Mot1-301 SUMO: SUMOylation pathway inhibition by Mot1-301 growth rescue; S. cerevisiae Mot1-301 growth rescue, ATP luminescence, 38.5C; percent above DMSO median, 100 means doubled; growth rescue, % at 18.8 µM; 1% of 320,000 active; AID 2716;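 active means every valid replicate shows activation above 250% relative to neutral control wells; inactive means the rest, any valid replicate at or below 250%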;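 further: OY570 slx delta 5 strain wells were the positive control but not used for scaling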
# The depositor's hits bear a star; i = inactive; x = no result given. A selection: hits, their analogues and other compounds. The true share with any hit is near 1.4%.
SMILES,HIF act,JMJD2C inh,T cell modulator,Mot1-301 SUMO
CCC/C(=N/NC(=O)c1cccc(Cl)c1)c1ccccc1,10.3*,7.1,242.5,-6.7
CC(C)C(=O)Nc1ccc2c(c1)Cc1cc(NC(=O)C(C)C)ccc1-2,-1.3,-0.5,156.4,-5.1
COc1ccccc1-c1cc(C(F)(F)F)nc(N2CCCCC2)n1,0.1,11.2,514.7,-18.6
Cc1c(C(=O)N2CCCCC2)c(S(=O)(=O)NCCc2ccc(Cl)cc2)c(C)n1C,13.9*,-12.6,284.7,-2.3
CN(C)CCNc1oc(-c2ccccc2Cl)nc1S(=O)(=O)c1ccccc1,x,3.1,0.0*,-17.4
COc1cccc(/C=N/Nc2nc3ccccc3[nH]2)c1O,11.0*,47.6,404.9,-18.7
O=C(N/N=C/c1cc([N+](=O)[O-])ccc1O)c1cc(-c2ccccc2)nc2ccccc12,19.8*,-20.6,211.6,329.2
Cn1c(CCNC(=O)c2ccco2)nc2cc(NC(=O)C3CCCCC3)ccc21,175.8*,-2.9,406.2,-15.0
CC(C)NC(=O)N(Cc1ccccc1)Cc1cccs1,-0.1,-10.5,82.1,4.7
COc1ccc(-c2nc(C#N)c(N3CCCCCC3)o2)cc1OC,0.7,3.9,i,347.6*
CCCCCCNC1=NCCS1,-0.3,-16.1,324.2,719.7*
COc1ccc(N2CCN(C(=O)COc3ccc4c(C)c(C)c(=O)oc4c3C)CC2)cc1,51.2*,-9.3,398.7,-0.1
COC(=O)[C@@H]1Cc2c([nH]c3ccccc23)C(C)(C)N1C(=O)CCl,0.2,4.5,265.5,-13.3
Nc1nnc(SCCOc2ccc(Br)cc2)s1,0.8,3.3,0.0*,10.6
CCc1nnc(NC(=O)c2ccc(S(=O)(=O)N3CCc4ccccc4C3)cc2)s1,-0.2,9.3,172.9,11.1
COc1ccc(Br)cc1C(C[N+](=O)[O-])c1c(N)n(C)c(=O)n(C)c1=O (centres undefined),-1.0,6.4,95.8,330.4*
CC(=O)Oc1ccc(N(c2ccccc2)S(=O)(=O)c2ccc(C)cc2)cc1,0.1,6.2,262.1,2.6
Cc1ccc(C(=O)NCCCNC(=O)COc2ccc(C)c(C)c2)cn1,0.6,2.0,204.5,288.6*
COc1ccc2cc3c(N)nn(C(=O)Cc4c[nH]c5ccccc45)c3nc2c1,14.2*,7.0,350.3,-2.6
CCOc1ccc2[nH]c3nc(SCC(=O)NCC4CCCO4)nnc3c2c1 (centres undefined),-1.1,-8.0,171.4,12.1
Cc1ccc(S(=O)(=O)N2CCCC(C(=O)NCC3CCCO3)C2)cc1 (centres undefined),0.1,-15.2,268.0,17.0
Cc1ccc(S(=O)(=O)N2CCC(C(=O)OC(C)C(=O)NC3CCCCC3C)CC2)cc1C (centres undefined),x,-1.2,532.0,19.7
CCc1cc(=O)oc2c3c(cc(OCC(=O)NCCN4CCOCC4)c12)OC(C)(C)CC3,0.3,-3.2,526.5,-2.2
O=C(CNC(=O)c1ccc(S(=O)(=O)N2CCCC2)cc1)N/N=C/c1ccccc1Cl,-1.9,6.0,103.5,-12.6
O=C(O)c1cc(-c2ccc(/C=N/Nc3ccc(Cl)cc3)o2)ccc1Cl,-0.2,0.5,488.5,303.7*
SMILES,HIF act,JMJD2C inh,T cell modulator,Mot1-301 SUMO
Cc1sc2ncnc(NCC3(N4CCOCC4)CCCCC3)c2c1C,0.0,5.5,319.9,-6.0
CCOc1cc(NC(=S)NCC2CCCO2)c(OCC)cc1NC(=O)CC(C)C (centres undefined),-0.6,1.2,164.3,-3.9
CCOc1ccccc1NC(=O)NCc1ccco1,-0.2,6.5,546.5,-4.2
C[C@H](CO)N1C[C@H](C)[C@@H](CN(C)S(=O)(=O)c2cccs2)Oc2c(NC(=O)CCC(F)(F)F)cccc2C1=O,x,52.1*,416.0,49.9
Cc1cc(C)n(CCN(C)C(=O)C2CCC(=O)N(CCN3CCOCC3)C2)n1 (centres undefined),-0.3,15.8,276.2,-2.3
CCOC(=O)N1CCN(C(=O)CNC(=O)c2nn(-c3ccc(OC)c(Cl)c3)c(=O)c3ccccc23)CC1,0.5,10.2,379.5,-16.7
CN(c1ccc(C(=O)O)cc1)S(=O)(=O)c1ccccc1,-0.3,64.8*,447.8,x
Cc1ccc(OCC(=O)N/N=C2\CC(=O)CC(C)(C)C2)c(Br)c1,-0.5,-24.4,505.6,-2.7
COc1ccc(Cl)c(OC)c1C(=O)NC(=O)Nc1c(F)cc(F)cc1F,19.4*,-2.4,231.2,-5.3
CSc1nc(N(C)NC(=O)c2ccc(Cl)cc2)c2ccccc2n1,0.6,0.2,308.7,333.8*
O=C(N/N=C/c1cc(Br)ccc1O)c1cccc(N2CCCC2=O)c1,41.5*,2.8,311.1,26.6
CN1CCC2(CC1)N=C(c1ccc(F)cc1)C(=S)N2C(=O)c1ccc(C(C)(C)C)cc1,191.2*,-9.6,204.7,1.3
Cc1ccc(S(=O)(=O)c2nc(-c3ccccc3Cl)oc2N(C)C)cc1,55.6*,-1.3,953.6,5.9
CCOC(=O)c1cc(-c2ccc(C)o2)nn1CCC#N,-0.4,6.6,293.9,346.6*
